High-throughput results as filed in PubChem BioAssay.
XiGFP reactiv: activators of X-chromosome reactivation in mouse fibroblasts | hit rate 0.055% among 360,000 | XiGFP mouse fibroblasts, % GFP-positive cells imaging, 3 d; cells co-treated with 5-aza-dC sensitizer; scaled so ellipticine positive control = 100% | activation, % at 7.58 µM | AID 743238;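 active = mean normalized replicate activation at least 10% and every replicate at or above 10%; inconclusive = only one of the two criteria met; inactive = mean below 10% and not all replicates reach 10%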
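Assay system: SV40-immortalized XiGFP fibroblast cells, line 68-5-11; buffer or medium: DMEM plus 5-aza-dC sensitizer; compound: one concentration, pinned; timing: compounds 3 days, fix/stain 15 min at room temperature; benchmarks: positive control ellipticine, 6 µM final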
S100A4 inh HTS: blocks human S100A4 binding to myosin IIA peptide; S100A4/TAMRA-MyoIIA peptide fluorescence polarization; P26447; AID 652163; inhibition, % at 10.7 µM; hit rate 0.14% among 360,000;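 active = mean inhibition of at least 70% across replicates, with every replicate also reaching that level; inconclusive = mean inhibition reaches 70% but some replicates fall short; inactive = mean inhibition below 70%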
Target sequence (P26447 whole entry, looked up): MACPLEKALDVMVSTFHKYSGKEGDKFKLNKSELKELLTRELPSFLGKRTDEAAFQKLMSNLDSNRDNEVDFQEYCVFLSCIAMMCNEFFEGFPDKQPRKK
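incubation = readout 5 min after mixing, signal stable up to 60 min | system = S100A4 monomer protein | buffer or medium = HEPES pH 7.2 with CaCl2, KCl, NaCl, DTT, Triton | benchmarks = neutral control DMSO, positive control TFP | also added = fluorescent myosin IIA peptide, 5 nM | compound dosing = one concentration per compound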
CASP6 VEID inh: caspase-6 (human) enzyme inhibition. P55212. inhibition, % at 12.5 µM. hit rate 0.53% among 350,000. purified caspase-6, Z-VEID-R110 cleavage fluorescence;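 active = mean inhibition across replicates at least about 35%, with every replicate also reaching that limit, limit read from the data; inconclusive = only one of the two criteria met; inactive = neither criterion met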
Target sequence (P55212 24-179 limits assumed): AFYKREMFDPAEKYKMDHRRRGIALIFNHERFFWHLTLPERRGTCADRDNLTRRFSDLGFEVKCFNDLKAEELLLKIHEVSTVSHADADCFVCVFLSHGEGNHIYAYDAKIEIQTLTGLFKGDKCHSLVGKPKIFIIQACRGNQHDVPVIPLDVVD
Target sequence (P55212 194-293 limits assumed): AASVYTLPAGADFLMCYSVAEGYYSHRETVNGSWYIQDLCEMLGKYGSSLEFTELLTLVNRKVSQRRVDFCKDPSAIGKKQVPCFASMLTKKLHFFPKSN
RAD54 inh: blocks human RAD54 Holliday junction branch migration | inhibition, % at 10.4 µM | Q92698 | FAM/BHQ fluorescence | hit rate 0.14% among 360,000;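 active = mean normalized replicate activity at least 40 and at least half of replicates scoring 40 or more; inconclusive = only one of the two criteria met; inactive = mean below 40 and under half of replicates reaching 40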;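 note: inhibitors cause a drop in the FAM fluorescence signal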
RAD52 anneal inh: blocks human RAD52 DNA annealing; P43351; recombinant RAD52 DNA annealing, FRET fluorescence; inhibition, % at 18.7 µM; hit rate 0.46% among 360,000; AID 651710;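 active = every replicate showing at least 50% inhibition; inconclusive = mean inhibition at least 50% but not in every replicate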
AF4-AF9 inh: MLL-AF4/AF9 protein interaction inhibition; P42568; AlphaScreen, biotin-AF4 peptide binding to FLAG-AF9; inhibition, % at 10 µM; hit rate 0.47% among 350,000;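 active = every replicate reaching a set inhibition limit, whatever the replicate mean, cut at about 25% in these data; inconclusive = mean inhibition reaches that limit but some replicates miss it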
RAD52 DNA ctr: binds DNA, flagging false RAD52 inhibitor hits; shares compounds with RAD52 anneal inh; Salmon sperm DNA/acridine orange FP displacement, DNA binding; AC50, µM; hit rate 8% among 1,000;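 active = fitted half-maximal concentration for signal loss at or below twice the highest dose tested, in every separate run, actives reach about 64 µM in these data; inconclusive = runs disagree, or flat partial signal loss, or poor fit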
A number is an active result; i = inactive; ? = inconclusive; nt = not tested or not shown. Hits are enriched below; roughly 1.3% of the tested compounds scored in any of these assays.

SMILES | XiGFP reactiv | S100A4 inh HTS | CASP6 VEID inh | RAD54 inh | RAD52 anneal inh | AF4-AF9 inh | RAD52 DNA ctr
Cc1cc2cc(CNC(=O)NC3CCCCC3)ccc2n1C | i | i | i | i | 66.3 | i | i
O=C(C1CCOCC1)N1C[C@@H]2[C@H](c3ccccc31)[C@@H](CO)N2C(=O)c1ccccc1 | i | i | i | i | i | i | nt
CC(NC(=O)c1ccccc1Cl)c1nnc(SCC(=O)Nc2ccc(C(=O)O)cc2)n1C (stereo not given) | nt | nt | nt | i | nt | nt | nt
COc1ccc2cc3[n+](cc2c1OC)CCc1cc2c(cc1-3)OCO2 | i | i | i | 72 | 75 | i | i
Cc1c(CCOC(=O)c2ccc(Cl)cc2Cl)sc[n+]1CC(=O)c1ccccc1 | i | i | i | nt | i | i | nt
CCOC(=O)C1CCN(c2c(NCc3ccc(C(=O)NC4CCCC4)cc3)c(=O)c2=O)CC1 | i | i | i | i | i | i | nt
CC(C)NC(=O)Nc1ccc2c(c1)C(=O)N(C)[C@H]1CC[C@H](CC(=O)NCC(F)(F)F)O[C@H]1CO2 | i | nt | nt | i | nt | nt | nt
Cc1cccc(CN2C(=O)c3ccccc3S(=O)(=O)c3ccc(C(=O)NCCCN4CCCC4)cc32)c1 | i | i | i | i | 51 | i | i
COc1ccc(CNCc2ccncc2)c(OC)c1 | i | i | i | i | i | i | nt
CC(C)NC(=O)N1CC2(C1)[C@H](c1ccccc1)[C@H](CO)N2C(=O)c1ccccn1 | i | i | i | nt | i | i | nt
Nc1ccc(-c2nc3ccc(N)cc3[nH]2)cc1 | i | i | i | nt | i | i | nt
Cc1ccc2nc(N=C(N)N)nc(C)c2c1 | i | i | i | ? | 51 | i | i
CCC(C)Sc1ccc([C@H]2N[C@@](Cc3ccccc3)(C(=O)OC)[C@H]3C(=O)N(C)C(=O)[C@@H]23)cc1 (stereo not given in full) | i | i | i | i | 98 | i | i
N#Cc1ccc(/C=N/NC(=S)Nc2ccc(S(=O)(=O)N3CCOCC3)cc2)cc1 | i | i | i | i | i | i | nt
CCOc1ccc(CCN2C(=S)N([C@@H](Cc3ccc(O)cc3)CN3CCC[C@@H]3CN3C(=S)NC[C@@H]3CC(C)C)C[C@@H]2Cc2ccc(O)cc2)cc1 | i | i | i | i | 66.6 | i | i
C[C@@H]1CN([C@H](C)CO)C(=O)c2cccc(NC(=O)Nc3ccc4c(c3)OCO4)c2O[C@@H]1CN(C)Cc1ccc(Oc2ccccc2)cc1 | i | i | i | i | i | i | nt
CCCN1C[C@H](C)[C@H](OC)CN(C)C(=O)c2cc(NC(=O)Nc3cccc(OC)c3)ccc2OC[C@H]1C | i | nt | nt | nt | nt | nt | nt
O=c1c2c(-c3ccccc3)csc2nc2c3ccccc3c(NCCN3CCOCC3)nn12 | i | i | i | nt | 87 | i | i
C#CCOCCOCCOCCNc1nc(N2CCN(C(=O)[C@H](CO)n3cc([C@@H](N)C(C)C)nn3)CC2)nc(N2CCN(C(=O)[C@H](CCC(=O)O)n3cc([C@@H](N)CCCCN)nn3)CC2)n1 | i | i | i | i | i | i | nt
CN(C)CC(=O)Nc1ccc2c(c1)[C@H]1C[C@@H](CC(=O)NCCN3CCCCC3)O[C@@H](CO)[C@H]1O2 | i | i | i | i | i | i | nt
COc1ccc(CN2[C@H](CO)[C@@H]3c4ccccc4N(C(=O)c4ccccc4)C[C@@H]32)cc1 | i | i | i | i | i | i | nt
C[C@@H]1CN([C@@H](C)CO)C(=O)c2cccc(NC(=O)Nc3ccc4c(c3)OCO4)c2O[C@@H]1CN(C)Cc1ccc(Oc2ccccc2)cc1 | i | i | i | i | i | i | i
COc1ccc2c3c([nH]c2c1)[C@H](CO)N(C(=O)CC1CC1)CC31CCN(Cc2ccncc2)CC1 | i | nt | nt | nt | nt | nt | nt
COC(=O)C[C@H]1C=C[C@H](NS(=O)(=O)c2ccccc2F)[C@H](CO)O1 | i | i | i | i | i | i | nt
CCCNC(=O)C[C@H]1CC[C@@H]2[C@H](COC[C@@H](O)CN2C(=O)CC)O1 | i | i | i | i | i | i | nt
SMILES | XiGFP reactiv | S100A4 inh HTS | CASP6 VEID inh | RAD54 inh | RAD52 anneal inh | AF4-AF9 inh | RAD52 DNA ctr
Cc1cc(N/N=C/c2ccccc2O)c2ccccc2n1 | i | i | i | 104 | 102 | ? | i
COCC#Cc1cnc2c(c1)C(=O)N([C@@H](C)CO)C[C@@H](C)[C@H](CN(C)C(=O)Nc1cc(F)ccc1F)O2 | i | i | i | i | i | i | nt
C/C=C/c1ccc([C@H]2[C@@H](CO)N(CC3CC3)[C@@H]2CN(C(C)=O)C(C)C)cc1 | i | i | i | nt | i | i | nt
COc1cccc(S(=O)(=O)N[C@@H]2CC[C@@H](CC(=O)NC3CCC3)O[C@@H]2CO)c1 | i | i | i | i | i | i | nt
CC[n+]1c(C=C2C=C(C)OC(C)=C2)sc2ccccc21 | 56.6 | i | nt | nt | 58.7 | i | i
COc1cc(OC)cc(-c2sc3ccc(OC)cc3c2C#CC2(N)CCCCC2)c1 | i | i | i | i | i | i | i
CC(=O)c1ccc2c(c1)N(CCCN1CCC(CCO)CC1)c1ccccc1S2 | i | i | i | i | i | i | nt
CCn1cc(C(=O)NN)c(=O)c2cc(F)c(N3CCN(C)CC3)cc21 | i | i | i | i | 97 | i | i
COc1ccc(/C=N/NC(=O)c2cc(OC)c(OC)c(OC)c2)cc1CN1CCc2cc(OC)c(OC)cc2C1C (stereo not given) | i | i | i | nt | 53 | i | i
Cc1nc2cc(-c3ccc(Cl)cc3)nn2c(NCCN(C)C)c1C | i | i | i | nt | 77 | i | i
Cc1ccc(-c2[nH]c3cc(C(=O)NCCCn4ccnc4)ccc3c(=O)c2O)cc1 | i | i | i | i | 80.5 | 56.7 | i
Cc1cc(/C=N/NC(=O)c2cccc([N+](=O)[O-])c2)c(C)n1-c1ccccc1 | i | i | i | nt | i | i | nt
CCOC(=O)c1c(C)n(CC(O)CN(C)C)c2cc(Br)c(OC)cc12 (stereo not given) | i | i | i | nt | 84.6 | i | i
Cc1cc(C)c2c(N)c3cccc(C)c3nc2n1 | i | i | i | nt | 78.4 | i | 32.2µM
CC1=CC(C)(C)N=C(Nc2nc(C)c3cc(C)cc(C)c3n2)N1 | i | i | i | i | 79.0 | i | i
Cc1nc(N=C(N)N)nc2ccccc12 | i | i | i | nt | 61 | i | i
Cc1cc2nc(N=C(N)N)nc(C)c2cc1C | i | i | i | ? | 84 | i | i
CCS(=O)(=O)N1CC2(CN(Cc3ccccc3F)[C@H](CO)c3c2c2ccc(OC)cc2n3C)C1 | i | i | i | nt | i | i | nt
COc1cccc2sc3ccc(C#CC4(N)CCCCC4)cc3c(=O)c12 | i | i | i | ? | 90 | i | i
O=[N+]([O-])c1ccc(COc2ccccc2CN2CCCC2)cc1 | i | i | i | i | 77.2 | i | i
CCCNc1nc(Cl)nc(NCc2cccnc2)n1 | i | i | i | nt | 85 | i | i
